Laboratory results taken from ChEMBL document CHEMBL6153131, “Rational Design and Optimization of a Potent IDO1 Proteolysis Targeting Chimera (PROTAC)” (J Med Chem, 2025).

Columns and labels:
[1] = target: T1, Protein cereblon/Indoleamine 2,3-dioxygenase 1 (Homo sapiens, UniProt P14902+Q96SW2); test: (§1) PROTAC activity at CRBN/N-terminal HiBiT-tagged IDO1 (unknown origin) transfected in human U87 cells assessed as induction of IDO1 degradation pretreated with IFN-gamma for 24 hrs followed by compound addition and measured after 24 hrs by Nano-Glo HiBiT assay; assay type: cell-based
In short: (§2)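 U87 cells carrying HiBiT knocked in by CRISPR/Cas9 at the IDO1 N-terminus, treated for 24 h. Degradation read as loss of luminescence. DC50 fitted from the lowest concentration up to maximal degradation, excluding hook-effect points; triplicate mean ± SD.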
Target sequence in this assay (P14902 whole entry): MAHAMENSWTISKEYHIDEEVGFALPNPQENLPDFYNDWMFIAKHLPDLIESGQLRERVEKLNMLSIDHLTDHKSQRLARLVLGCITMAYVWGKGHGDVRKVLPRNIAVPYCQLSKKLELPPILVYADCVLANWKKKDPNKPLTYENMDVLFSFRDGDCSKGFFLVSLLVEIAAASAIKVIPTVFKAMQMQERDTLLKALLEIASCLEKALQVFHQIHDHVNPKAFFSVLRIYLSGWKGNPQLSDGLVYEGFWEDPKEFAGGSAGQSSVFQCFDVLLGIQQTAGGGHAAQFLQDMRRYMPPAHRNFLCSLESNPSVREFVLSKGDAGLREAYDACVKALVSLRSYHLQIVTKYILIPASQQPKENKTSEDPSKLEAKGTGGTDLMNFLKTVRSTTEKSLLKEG
Target sequence in this assay (Q96SW2 whole entry): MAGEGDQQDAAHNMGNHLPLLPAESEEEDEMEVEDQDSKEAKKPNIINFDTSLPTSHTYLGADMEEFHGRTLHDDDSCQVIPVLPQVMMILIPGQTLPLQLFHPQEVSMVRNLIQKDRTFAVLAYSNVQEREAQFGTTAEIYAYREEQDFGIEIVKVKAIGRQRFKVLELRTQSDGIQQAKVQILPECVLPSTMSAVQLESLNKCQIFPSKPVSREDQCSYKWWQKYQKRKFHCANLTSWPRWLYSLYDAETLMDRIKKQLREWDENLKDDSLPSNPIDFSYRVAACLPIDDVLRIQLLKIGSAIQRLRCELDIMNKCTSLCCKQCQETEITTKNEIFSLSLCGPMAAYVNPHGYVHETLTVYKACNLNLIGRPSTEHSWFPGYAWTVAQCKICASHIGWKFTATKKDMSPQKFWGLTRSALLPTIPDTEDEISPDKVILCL

[2] = target: T1, Protein cereblon/Indoleamine 2,3-dioxygenase 1; test: as §1, with “degradation by measuring maximum efficacy” for “degradation”, “assay relative to control” for “assay”; assay type: cell-based; in short: as §2
Target sequence in this assay (P14902 whole entry, looked up): as the sequence (P14902 whole entry) above
Target sequence in this assay (Q96SW2 whole entry, looked up): as the sequence (Q96SW2 whole entry) above

**Q.** With `C[C@@H](C(=O)Nc1ccc(OC2CCN(C(=O)CCOCCN3CCN(c4ccc5c(c4)C(=O)N(C4CCC(=O)NC4=O)C5=O)CC3)CC2)cc1)[C@H]1CC[C@@H](c2ccnc3ccc(F)cc32)CC1` (stereo not given in full) as the molecule, how does the DC50 [1] read?
**A.** > 10 µM

**Q.** What about the Emax [2] of the same molecule?
**A.** < 10%

**Q.** What does the source list for `C[C@@H](C(=O)Nc1ccc(Cl)c(OC2CCN(C(=O)CN3CCC(N4CCN(c5ccc6c(c5)C(=O)N(C5CCC(=O)NC5=O)C6=O)CC4)CC3)CC2)c1)[C@H]1CC[C@@H](c2ccnc3ccc(F)cc32)CC1` (stereo not given in full)?
**A.** DC50 [1]: 0.007 µM; Emax [2]: 51%

**Q.** With `C[C@@H](C(=O)Nc1cccc(OC2CCN(C(=O)CN3CCN(c4ccc5c(c4)C(=O)N(C4CCC(=O)NC4=O)C5=O)CC3)CC2)c1)[C@H]1CC[C@@H](c2ccnc3ccc(F)cc32)CC1` (stereo not given in full) as the molecule, how does the DC50 [1] read?
**A.** > 10 µM

**Q.** What about the Emax [2] of the same molecule?
**A.** < 10%

**Q.** Which results are given for `C[C@@H](C(=O)Nc1ccc(Cl)c(OC2CCN(C(=O)CN3CCC(CN4CCN(c5ccc6c(c5)C(=O)N(C5CCC(=O)NC5=O)C6=O)CC4)CC3)CC2)c1)[C@H]1CC[C@@H](c2ccnc3ccc(F)cc32)CC1` (stereo not given in full)?
**A.** DC50 [1]: 0.008 µM; Emax [2]: 48%

**Q.** Which DC50 [1] does the source give for `C[C@@H](C(=O)Nc1ccc(Cl)c(OC2CCN(C(=O)CCOCCOCCNc3cccc4c3C(=O)N(C3CCC(=O)NC3=O)C4=O)CC2)c1)[C@H]1CC[C@@H](c2ccnc3ccc(F)cc32)CC1` (stereo not given in full) here?
**A.** > 10 µM

**Q.** What about the Emax [2] of the same molecule?
**A.** < 10%

**Q.** What does the source list for `C[C@@H](C(=O)Nc1ccc(OC2CCN(C(=O)CN3CCC(CN4CCN(c5cccc6c5C(=O)N(C5CCC(=O)NC5=O)C6=O)CC4)CC3)CC2)cc1)[C@H]1CC[C@@H](c2ccnc3ccc(F)cc32)CC1` (stereo not given in full)?
**A.** DC50 [1]: > 10 µM; Emax [2]: < 10%

**Q.** `C[C@@H](C(=O)Nc1ccc(OC2CCN(C(=O)CN3CCC(CN4CCN(c5ccc6c(c5)C(=O)N(C5CCC(=O)NC5=O)C6=O)CC4)CC3)CC2)cc1)[C@H]1CC[C@@H](c2ccnc3ccc(F)cc32)CC1` (stereo not given in full) was tested. Which DC50 [1] did it give?
**A.** 0.34 µM

**Q.** And the Emax [2]?
**A.** 26%

**Q.** Which results are given for `C[C@@H](C(=O)Nc1ccc(Cl)c(OC2CCN(C(=O)CCOCCN3CCN(c4ccc5c(c4)C(=O)N(C4CCC(=O)NC4=O)C5=O)CC3)CC2)c1)[C@H]1CC[C@@H](c2ccnc3ccc(F)cc32)CC1` (stereo not given in full)?
**A.** DC50 [1]: > 10 µM; Emax [2]: < 10%

**Q.** `C[C@@H](C(=O)Nc1ccc(Cl)c(OC2CCN(C(=O)CN3CCC(CN4CCN(c5cccc6c5C(=O)N(C5CCC(=O)NC5=O)C6=O)CC4)CC3)CC2)c1)[C@H]1CC[C@@H](c2ccnc3ccc(F)cc32)CC1` (stereo not given in full) was tested. Which DC50 [1] did it give?
**A.** > 10 µM

**Q.** And the Emax [2]?
**A.** < 10%

**Q.** With `C[C@@H](C(=O)Nc1ccc(Cl)c(OC2CCN(C(=O)CCOCCOCCNc3ccc4c(c3)C(=O)N(C3CCC(=O)NC3=O)C4=O)CC2)c1)[C@H]1CC[C@@H](c2ccnc3ccc(F)cc32)CC1` (stereo not given in full) as the molecule, how does the DC50 [1] read?
**A.** > 10 µM

**Q.** What about the Emax [2] of the same molecule?
**A.** < 10%

**Q.** For `C[C@@H](C(=O)Nc1cccc(OC2CCN(C(=O)CCN3CCN(c4ccc5c(c4)C(=O)N(C4CCC(=O)NC4=O)C5=O)CC3)CC2)c1)[C@H]1CC[C@@H](c2ccnc3ccc(F)cc32)CC1` (stereo not given in full), which DC50 [1] is on record?
**A.** > 10 µM

**Q.** And the Emax [2]?
**A.** < 10%

**Q.** Which DC50 [1] does the source give for `C[C@@H](C(=O)Nc1ccc(OC2CCN(C(=O)CCOCCOCCNc3ccc4c(c3)C(=O)N(C3CCC(=O)NC3=O)C4=O)CC2)cc1)[C@H]1CC[C@@H](c2ccnc3ccc(F)cc32)CC1` (stereo not given in full) here?
**A.** > 10 µM

**Q.** And the Emax [2]?
**A.** < 10%

**Q.** With `C[C@@H](C(=O)Nc1ccc(OC2CCN(C(=O)CCOCCN3CCN(c4cccc5c4C(=O)N(C4CCC(=O)NC4=O)C5=O)CC3)CC2)cc1)[C@H]1CC[C@@H](c2ccnc3ccc(F)cc32)CC1` (stereo not given in full) as the molecule, how does the DC50 [1] read?
**A.** > 10 µM

**Q.** What about the Emax [2] of the same molecule?
**A.** < 10%

**Q.** With `C[C@@H](C(=O)Nc1ccc(Cl)c(OC2CCN(C(=O)CCOCCN3CCN(c4cccc5c4C(=O)N(C4CCC(=O)NC4=O)C5=O)CC3)CC2)c1)[C@H]1CC[C@@H](c2ccnc3ccc(F)cc32)CC1` (stereo not given in full) as the molecule, how does the DC50 [1] read?
**A.** > 10 µM

**Q.** What about the Emax [2] of the same molecule?
**A.** < 10%

**Q.** `C[C@@H](C(=O)Nc1ccc(OC2CCN(C(=O)CN3CCC(N4CCN(c5ccc6c(c5)C(=O)N(C5CCC(=O)NC5=O)C6=O)CC4)CC3)CC2)cc1)[C@H]1CC[C@@H](c2ccnc3ccc(F)cc32)CC1` (stereo not given in full) was tested. Which DC50 [1] did it give?
**A.** 0.034 µM

**Q.** What about the Emax [2] of the same molecule?
**A.** 21%
